In data set [1] the test system is Rattus norvegicus. In words: Antiinflammatory activity in Wistar albino rat assessed as inhibition of carrageenan-induced paw edema at 0.029 mmol/kg, po dosed 1 hr before carrageenan challenge measured 1 hr post carrageenan-induced inflammation. The format is functional. In a few lines:
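Wistar albino rats of both sexes, 120–150 g, six per group, food withdrawn the day before. Given orally 0.029 mmol/kg in saline with a few drops of Tween 80, by stomach tube, 1 h before subplantar s.c. carrageenan (0.1 ml of 1%) into the right hind paw. Paw thickness measured at 1, 2, 3 and 4 h against baseline. % inhibition = 100 × (1 − Vt/Vc).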
Background: The carrageenan paw model is a standard test of acute inflammation.

Data set [2] deals with Rattus norvegicus. In words: Antiinflammatory activity in Wistar albino rat assessed as inhibition of carrageenan-induced paw edema at 1 mg/kg, po dosed 1 hr before carrageenan challenge measured after carrageenan-induced inflammation. The format is functional. In short, it runs like this:
(§1)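 Rat carrageenan paw oedema, six animals per group. Oral doses of 1, 2, 4 and 6 mg/kg in saline/Tween 80 given 1 h before 0.1 ml of 1% carrageenan s.c. into the right hind paw. Oedema measured as thickness increase over baseline. % inhibition = 100 × (1 − Vt/Vc). IC50 derived from the dose–response and reported in mg/kg and µmol/kg.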

Data set [3] concerns Rattus norvegicus. In words: Antiinflammatory activity in Wistar albino rat assessed as inhibition of carrageenan-induced paw edema at 2 mg/kg, po dosed 1 hr before carrageenan challenge measured after carrageenan-induced inflammation. The format is functional. In short, it runs like this: as §1
In data set [4] the test system is Rattus norvegicus. The experiment in a line: Antiinflammatory activity in Wistar albino rat assessed as inhibition of carrageenan-induced paw edema at 4 mg/kg, po dosed 1 hr before carrageenan challenge measured after carrageenan-induced inflammation. The format is functional. In short, it runs like this: as §1
The test system of data set [5] is Rattus norvegicus. In words: Antiinflammatory activity in Wistar albino rat assessed as inhibition of carrageenan-induced paw edema at 6 mg/kg, po dosed 1 hr before carrageenan challenge measured after carrageenan-induced inflammation. The format is functional. In a few lines: as §1
In data set [6] the test system is Rattus norvegicus. The experiment in a line: Antiinflammatory activity in po dosed Wistar albino rat assessed as inhibition of carrageenan-induced paw edema dosed 1 hr before carrageenan challenge measured after carrageenan-induced inflammation. The format is functional, organism-based. In a few lines:
as §1

The test system of data set [7] is Rattus norvegicus. In words: Gastrointestinal toxicity in Wistar albino rat assessed as incidence of stomach ulceration at 0.029 mmol/kg, po. The format is organism-based. The settings on record: in vivo. In a few lines: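 Rats given single oral dose suspended in saline with few drops Tween 80 (groups of 6); killed under deep ether anaesthesia 5 h after treatment; stomach opened along greater curvature and examined for lesions or bleeding; ulceration expressed as number of rats affected per group.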

For data set [8], the system named is Mus musculus. In words: Analgesic activity in Swiss albino mouse assessed as inhibition of acetic acid-induced writhing at 0.029 mmol/kg. po dosed 1 hr before acetic acid challenge and measured during 30 mins post acetic acid challenge. It is filed as functional. In short, it runs like this: (§2)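 Swiss albino mice of either sex, 18–22 g, six per group. Oral suspension at 0.029 mmol/kg given 1 h before 0.3 ml of 1% acetic acid i.p. Contractions counted for 30 min, starting 5 min after injection. % protection = (n − n')/n × 100 against control writhing. Potency% = % inhibition of test / % inhibition of indomethacin × 100. Mean ± SEM, ANOVA with post hoc test.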

Data set [9] concerns Mus musculus. The experiment in a line: Analgesic activity in Swiss albino mouse assessed as inhibition of acetic acid-induced writhing at 0.029 mmol/kg. po dosed 1 hr before acetic acid challenge and measured during 30 mins post acetic acid challenge relative to indomethacin. The format is functional. The settings on record: read-out: INH. In a few lines:
as §2
A general note: An intraperitoneal irritant provokes the stretching counted in writhing tests.

The subject of data set [10] is Rattus norvegicus. In words: Gastrointestinal toxicity in Wistar albino rat assessed as incidence of stomach ulceration at 0.029 mmol/kg, po followed by another two compound doses in second and third days measured on fourth day post dose by acute ulcerogenicity study. The note with it: in vivo. The format is organism-based. In a few lines: (§3)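 Adult Wistar rats of both sexes, 120–150 g, groups of 6, fasted 20 h; oral dose suspended in 1% Tween (vehicle group 1% Tween); fasted 2 h, fed 2 h, fasted 20 h; further doses on days 2 and 3. Scored: % incidence/10, mean ulcers per rat, mean severity score; ulcer index = sum of the three.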

The subject of data set [11] is Rattus norvegicus. The experiment in a line: Gastrointestinal toxicity in Wistar albino rat assessed as stomach ulcer index at 0.029 mmol/kg, po followed by another two compound doses in second and third days measured on fourth day post dose by acute ulcerogenicity study. The format is organism-based. The settings on record: in vivo. In short, it runs like this:
as §3

Data set [12] in a line: Lipophilicity, log P of the compound. It is filed as physicochemical. The settings on record: octanol/water.
Data set [13] concerns Rattus norvegicus. The experiment in a line: Antiinflammatory activity in Wistar albino rat assessed as inhibition of carrageenan-induced paw edema at 0.029 mmol/kg, po dosed 1 hr before carrageenan challenge measured 2 hrs post carrageenan-induced inflammation.
The test system of data set [14] is Rattus norvegicus. In words: Antiinflammatory activity in Wistar albino rat assessed as inhibition of carrageenan-induced paw edema at 0.029 mmol/kg, po dosed 1 hr before carrageenan challenge measured 3 hrs post carrageenan-induced inflammation.
Data set [15] relates to Rattus norvegicus. The experiment in a line: Antiinflammatory activity in Wistar albino rat assessed as inhibition of carrageenan-induced paw edema at 0.029 mmol/kg, po dosed 1 hr before carrageenan challenge measured 4 hrs post carrageenan-induced inflammation.

As usually defined, the inhibition in vivo is the percentage by which the read-out fell short of the control. The term logP denotes a log measure of how a compound divides between an organic and an aqueous phase. As to `O=C(O)Cc1nc2c(c(=O)[nH]1)C1CCCN1C(=O)N2c1ccccc1` (stereo not given), the inhibition in vivo at 29 µmol/kg was 77% in data set [1]; 57.6% in data set [8]; 70% in data set [13]; 72% in data set [14]; 80% in data set [15]. In data set [2], the inhibition in vivo at 1 mg/kg was found to be 20%. Moreover, the inhibition in vivo at 2 mg/kg in data set [3] stood at 40%. Moreover, the inhibition in vivo at 4 mg/kg in data set [4] is 64%. For the same compound, the inhibition in vivo at 6 mg/kg in data set [5] amounted to 74%. The IC50 in data set [6] turned out to be 10 µmol/kg. Also, the Activity result in data set [7] is listed as “Toxic”; in data set [10] it was 8.33%. Besides, the writhing inhibition relative to indomethacin (potency %) at 29 µmol/kg in data set [9] stood at 87.2%. The UI in data set [11] was 10.49. This compound returned a logP in data set [12] of 0.749.
With `Cc1ccc(-c2cc(C(F)(F)F)nn2-c2ccc(S(N)(=O)=O)cc2)cc1` [CELECOXIB], the inhibition in vivo at 29 µmol/kg turned out to be 54% in [1], 34% in data set [13], 47% in data set [14] and 48% in data set [15]. The Activity entry in data set [7] was “Toxic”; in data set [10] it was 6.66%. For the same compound, the UI in data set [11] turned out to be 11.13.
Consider `O=C(N/N=C/c1ccccc1)c1nc2c(c(=O)[nH]1)C1CCCN1C(=O)N2c1ccccc1` (stereo not given), for which the inhibition in vivo at 29 µmol/kg was determined as 68% in data set [1]; 57.6% in [8]; 41% in data set [13]; 53% in [14]; 50% in [15]. For the same compound, in [7], the Activity result is reported as “Toxic”. The writhing inhibition relative to indomethacin (potency %) at 29 µmol/kg in data set [9] came out at 87.2%. The compound also returned a logP in data set [12] of 3.35.
As for `Cc1cc(=O)n(C(=O)c2nc3c(c(=O)[nH]2)C2CCCN2C(=O)N3c2ccccc2)[nH]1` (stereo not given), the inhibition in vivo at 29 µmol/kg in [1] amounted to 57%; in data set [8] it was 61%; in data set [13] it was 34%; in data set [14] it was 57%; in data set [15], 62%. The Activity entry in [7] was “Non-toxic”. Moreover, in data set [9], the writhing inhibition relative to indomethacin (potency %) at 29 µmol/kg worked out at 92.2%. In data set [12], this compound registered a logP of 0.772.
For the compound `CCOC(=O)Cc1nc2c(c(=O)[nH]1)C1CCCN1C(=O)N2c1ccccc1` (stereo not given), the inhibition in vivo at 29 µmol/kg in data set [1] amounted to 81%; in [8], 70.8%; in data set [13], 80%; in data set [14] it was 90%; in data set [15] it was 89%. The inhibition in vivo at 1 mg/kg in data set [2] is 12%. Further, in [3], the inhibition in vivo at 2 mg/kg was 32%. Also, the inhibition in vivo at 4 mg/kg in data set [4] worked out at 60%. Also, the inhibition in vivo at 6 mg/kg in data set [5] stood at 64%. Also, the IC50 in [6] was determined as 11 µmol/kg. In addition, the Activity result was “Non-toxic” in data set [7] and 5% in data set [10]. In [9], the writhing inhibition relative to indomethacin (potency %) at 29 µmol/kg stood at 107%. Also, the UI in data set [11] came to 7. Moreover, in data set [12], the logP came to 1.53.
For the compound `COc1ccc(/C=N/NC(=O)c2nc3c(c(=O)[nH]2)C2CCCN2C(=O)N3c2ccccc2)cc1O` (stereo not given), the inhibition in vivo at 29 µmol/kg in [1] was 18%; in data set [8], 43.8%; in data set [13], 15%; in [14] it was 46%; in [15], 46%. Moreover, in [7], the Activity entry is on record as “Non-toxic”. For the same compound, the writhing inhibition relative to indomethacin (potency %) at 29 µmol/kg in [9] amounted to 66.2%. This compound also registered a logP in [12] of 2.42.
`O=C(N/N=C/c1ccccc1O)c1nc2c(c(=O)[nH]1)C1CCCN1C(=O)N2c1ccccc1` (stereo not given): the inhibition in vivo at 29 µmol/kg came to 53% in [1]; 68.9% in [8]; 34% in data set [13]; 46% in [14]; 47% in data set [15]. Also, the Activity result in data set [7] is reported as “Toxic”. In addition, the writhing inhibition relative to indomethacin (potency %) at 29 µmol/kg in data set [9] amounted to 104%. In addition, the log partition coefficient (logP) in data set [12] was 2.46.
As for `O=C(O)c1nc2c(c(=O)[nH]1)C1CCCN1C(=O)N2c1ccccc1` (stereo not given), the inhibition in vivo at 29 µmol/kg was 68% in [1]; 64.7% in data set [8]; 56% in [13]; 66% in [14]; 72% in [15]. Also, the Activity entry in [7] is recorded as “Toxic”. Moreover, the writhing inhibition relative to indomethacin (potency %) at 29 µmol/kg in data set [9] was 97.8%. The compound further returned a logP in [12] of 0.661.
On to `C/C(=N\NC(=O)c1nc2c(c(=O)[nH]1)C1CCCN1C(=O)N2c1ccccc1)c1ccccc1` (stereo not given), for which the inhibition in vivo at 29 µmol/kg in [1] worked out at 61%; in [8] it was 67.5%; in [13] it was 44%; in data set [14], 53%; in data set [15], 61%. Besides, the Activity entry in data set [7] is listed as “Toxic”. Moreover, the writhing inhibition relative to indomethacin (potency %) at 29 µmol/kg in [9] came out at 102%. The compound further displayed a logP in data set [12] of 3.28.
On to `COc1ccc2c(c1)c(CC(=O)O)c(C)n2C(=O)c1ccc(Cl)cc1` [INDOMETHACIN], for which the inhibition in vivo at 29 µmol/kg was found to be 57% in data set [1]; 66.1% in [8]; 39% in data set [13]; 47% in [14]; 51% in [15]. Further, the Activity result is “Toxic” in [7] and 10% in data set [10]. In addition, the UI in data set [11] worked out at 14.73.
Take `Nc1cc(=O)[nH]n1C(=O)c1nc2c(c(=O)[nH]1)C1CCCN1C(=O)N2c1ccccc1` (stereo not given): the inhibition in vivo at 29 µmol/kg in [1] came to 50%; in data set [8] it was 70.3%; in data set [13] it was 20%; in data set [14], 45%; in data set [15], 50%. In data set [7], the Activity entry is on record as “Non-toxic”. Further, in [9], the writhing inhibition relative to indomethacin (potency %) at 29 µmol/kg was found to be 106%. In data set [12], this compound gave a logP of 0.517.
Take `O=C(N/N=C/c1ccc(Cl)cc1)c1nc2c(c(=O)[nH]1)C1CCCN1C(=O)N2c1ccccc1` (stereo not given): the inhibition in vivo at 29 µmol/kg stood at 54% in [1]; 34.8% in [8]; 32% in [13]; 44% in data set [14]; 38% in [15]. In data set [7], the Activity result is on record as “Non-toxic”. Moreover, in data set [9], the writhing inhibition relative to indomethacin (potency %) at 29 µmol/kg was determined as 52.7%. The logP in [12] was 3.36.
For `CCOC(=O)C/C(C)=N/NC(=O)c1nc2c(c(=O)[nH]1)C1CCCN1C(=O)N2c1ccccc1` (stereo not given), the inhibition in vivo at 29 µmol/kg in [1] is 45%; in data set [8] it was 1.17%; in data set [13], 41%; in data set [14], 47%; in data set [15], 52%. Also, the Activity entry in [7] is “Non-toxic”. The writhing inhibition relative to indomethacin (potency %) at 29 µmol/kg in data set [9] worked out at 1.77%. Further, the logP in [12] was 1.28.
On to `NNC(=O)c1nc2c(c(=O)[nH]1)C1CCCN1C(=O)N2c1ccccc1` (stereo not given), for which the inhibition in vivo at 29 µmol/kg in data set [1] was found to be 56%; in [8] it was 32.2%; in data set [13], 45%; in data set [14] it was 50%; in data set [15], 56%. Besides, the Activity entry in [7] was “Toxic”. Further, in data set [9], the writhing inhibition relative to indomethacin (potency %) at 29 µmol/kg is 48.7%. This compound showed a logP in data set [12] of -0.487.
